Activity calls are given as the source filed them. The rule behind the calls is not given here.
Legend:
[1] = system: Plasmodium falciparum; test: Antimalarial activity against chloroquine-sensitive Plasmodium falciparum 3D7 infected in human erythrocytes assessed as inhibition of parasite growth after 72 hrs by SYBR Green I method; assay type: functional, organism-based; conditions: 3D7, 72 h
Outline: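 P. falciparum 3D7 grown in human erythrocytes (2% hematocrit) in RPMI1640 with Hepes, hypoxanthine, glucose, bicarbonate and Albumax I under 5% CO2/5% O2/90% N2. 10 mM DMSO stocks, 3-fold serial dilutions. Quadruplicate wells at 0.5% parasitemia, 0.1% DMSO final, 72 h at 37 °C. SYBR Green I lysis buffer added, 1 h dark, fluorescence 497/520. IC50 by four-parameter logistic fit.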

[2] = system: HepG2; test: Cytotoxicity against human HepG2 cells assessed as inhibition of cell viability after 72 hrs by PrestoBlue Cell Viability Reagent based assay; conditions: HepG2, 72 h
Outline: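 HepG2 kept in DMEM with 10% FBS and L-glutamine on poly-D-lysine at 37 °C, 5% CO2. Seeded 10,000 cells/well, allowed to adhere at least 4 h, then exposed to compound for 72 h. PrestoBlue added for 30 min at 37 °C, fluorescence Ex 560/Em 590 nm. IC50 by nonlinear regression.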

[3] = Selectivity index, ratio of IC50 for human HepG2 cells to IC50 for chloroquine-sensitive Plasmodium falciparum 3D7 infected in human erythrocytes; assay type: toxicity, cell-based; conditions: read-out: Ratio IC50
[4] = biological target: Beta-secretase 1 (Homo sapiens) (UniProt P56817); test: Inhibition of human recombinant BACE1 using Mca-SEVNLDAEFRK(Dnp)RR-NH2 as substrate up to 10 uM by FRET assay
Beta-secretase 1 (Homo sapiens), sequence (P56817 whole entry): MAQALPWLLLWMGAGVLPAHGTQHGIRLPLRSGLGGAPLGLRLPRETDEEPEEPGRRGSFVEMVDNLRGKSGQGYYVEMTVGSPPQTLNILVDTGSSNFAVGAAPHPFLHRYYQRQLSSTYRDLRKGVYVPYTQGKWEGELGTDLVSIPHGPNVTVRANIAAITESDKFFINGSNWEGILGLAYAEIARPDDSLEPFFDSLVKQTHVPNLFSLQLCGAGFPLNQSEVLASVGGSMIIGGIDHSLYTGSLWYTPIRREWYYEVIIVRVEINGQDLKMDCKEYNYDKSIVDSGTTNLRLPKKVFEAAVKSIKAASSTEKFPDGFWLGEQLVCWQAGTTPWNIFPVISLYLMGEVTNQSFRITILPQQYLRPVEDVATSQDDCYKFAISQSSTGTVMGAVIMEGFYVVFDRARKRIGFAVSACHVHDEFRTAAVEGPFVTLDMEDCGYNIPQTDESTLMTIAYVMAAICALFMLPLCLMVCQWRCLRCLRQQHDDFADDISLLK
Outline: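 Recombinant human BACE1 at 20 ng/µl, activated 15 min at RT in 100 mM sodium acetate pH 4.0. FRET substrate added at 20 uM final. Run 60 min at RT, time-resolved fluorescence Ex/Em 360/460 nm. IC50 by nonlinear regression.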

[5] = biological target: Cathepsin D (Homo sapiens) (UniProt P07339); test: Inhibition of human recombinant cathepsin D using Mca-PLGL-Dpa-AR-NH2 as substrate up to 10 uM by FRET assay
Cathepsin D (Homo sapiens), sequence (P07339 65-162 limits assumed): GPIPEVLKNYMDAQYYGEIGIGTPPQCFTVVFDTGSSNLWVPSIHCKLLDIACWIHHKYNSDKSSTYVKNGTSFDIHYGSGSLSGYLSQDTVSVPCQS
Cathepsin D (Homo sapiens), sequence (P07339 169-412 limits assumed): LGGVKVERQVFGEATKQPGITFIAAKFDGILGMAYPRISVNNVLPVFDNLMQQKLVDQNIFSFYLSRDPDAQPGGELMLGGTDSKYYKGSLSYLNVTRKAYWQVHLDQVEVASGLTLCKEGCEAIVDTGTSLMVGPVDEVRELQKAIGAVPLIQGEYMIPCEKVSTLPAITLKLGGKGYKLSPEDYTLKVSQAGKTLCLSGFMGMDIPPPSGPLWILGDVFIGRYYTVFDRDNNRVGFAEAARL
Outline: (§1)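 Recombinant human cathepsin D at 20 ng/µl and cathepsin E at 1 ng/µl, each activated 30 min at RT in 0.1 M NaOAc, 0.2 M NaCl, pH 3.5. FRET substrate added at 20 uM final. Run 60 min at RT, time-resolved fluorescence Ex/Em 360/460 nm. IC50 by nonlinear regression.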

[6] = biological target: T1, Cathepsin E (Homo sapiens) (UniProt P14091); test: Inhibition of human recombinant cathepsin E using Mca-PLGL-Dpa-AR-NH2 as substrate up to 10 uM by FRET assay; outline: as §1
T1 sequence (whole entry): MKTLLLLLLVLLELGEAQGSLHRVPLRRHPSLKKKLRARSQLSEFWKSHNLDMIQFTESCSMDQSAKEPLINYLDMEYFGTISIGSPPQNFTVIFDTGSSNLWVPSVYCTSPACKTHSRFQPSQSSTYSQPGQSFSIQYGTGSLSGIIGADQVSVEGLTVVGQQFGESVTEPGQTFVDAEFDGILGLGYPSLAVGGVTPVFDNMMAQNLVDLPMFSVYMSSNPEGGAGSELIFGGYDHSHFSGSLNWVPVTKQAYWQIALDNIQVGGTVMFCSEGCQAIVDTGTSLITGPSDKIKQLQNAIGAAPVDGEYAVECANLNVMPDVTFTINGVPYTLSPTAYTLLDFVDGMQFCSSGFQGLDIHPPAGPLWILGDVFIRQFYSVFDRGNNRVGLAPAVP

[7] = system: Plasmodium; test: Inhibition of Plasmodium plamepsin 2 using EDANS-CO-CH2-CH2-CO-ALERMFLSFP-Dap(DABCYL)OH as substrate up to 10 uM after 60 mins by fluorescence assay
Outline: (§2)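 Recombinant PM-2 or PM-4, purified and activated at 0.3 mg/ml in pH 4.5 citrate, 0.1% Tween-20, 50 mM DTT for 40 min at RT. Then diluted in 50 mM sodium acetate pH 4.7, 0.01% Tween-20. Serially diluted compounds added, followed by peptide substrate at 20 μM final. Run 60 min at RT, fluorescence Ex/Em 360/535 nm. IC50 derived from the curve.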

[8] = system: Plasmodium; test: Inhibition of Plasmodium plamepsin 4 using EDANS-CO-CH2-CH2-CO-ALERMFLSFP-Dap(DABCYL)OH as substrate up to 10 uM after 60 mins by fluorescence assay; outline: as §2
[9] = system: Plasmodium falciparum; test: Antimalarial activity against multidrug-resistant Plasmodium falciparum Dd2 infected in human erythrocytes assessed as inhibition of parasite growth after 72 hrs by SYBR Green I method; assay type: functional, organism-based; conditions: Dd2, 72 h
Outline: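 SYBR Green I growth assay in human erythrocytes. DMSO stocks (10 mM), 3-fold serial dilutions, then diluted 500-fold into medium and added in quadruplicate. Final conditions: 2% hematocrit, 0.5% parasitemia, 0.1% DMSO. Incubated 72 h at 37 °C. Lysis buffer with SYBR Green I added, 1 h at room temperature in the dark. Fluorescence read at 497/520 nm. IC50 from four-parameter logistic nonlinear regression.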

[10] = system: Liver; test: Half-life in mouse liver microsomes at 1 uM by LC-MS/MS analysis; assay type: ADME
Outline: (§3)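 Compound at 1 μM with liver microsomes (mouse, rat or human), 1.2 mM NADPH, 3.3 mM MgCl2, 100 mM potassium phosphate pH 7.4, at 37 °C. Aliquots taken at 0, 5, 10, 20 and 30 min and quenched in ice-cold acetonitrile with internal standard. Centrifuged supernatant run by LC-MS/MS. Half-life from analyte/internal standard peak-area ratios.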

[11] = system: Liver microsome; test: Half-life in rat liver microsomes at 1 uM by LC-MS/MS analysis; assay type: ADME; outline: as §3
[12] = system: Liver microsome; test: Half-life in human liver microsomes at 1 uM by LC-MS/MS analysis; assay type: ADME; outline: as §3
[13] = Half-life in Sprague-Dawley rat at 1 mg/kg, iv and 5 mg/kg, po by LC-MS analysis; assay type: ADME, organism-based; conditions: in vivo
[14] = system: Rattus norvegicus; test: Volume of distribution in Sprague-Dawley rat at 1 mg/kg, iv and 5 mg/kg, po by LC-MS analysis; assay type: ADME, organism-based; conditions: in vivo
[15] = system: Rattus norvegicus; test: Oral bioavailability in Sprague-Dawley rat at 5 mg/kg by LC-MS analysis; assay type: ADME, organism-based; conditions: in vivo

| Compound | IC50 [1] | other results |
| --- | --- | --- |
| CC(C)CCN1C(=O)N(CCCc2ccncc2)C(=O)C12CCN(Cc1cc(Cl)ccc1O)CC2 | 0.61 µM | – |
| CCN1C(=O)N(CCC(C)C)C2(CCN(Cc3cc(Cl)cc(Cl)c3O)CC2)C1=O | 0.46 µM | – |
| CCN1C(=O)N(CCC(C)C)C2(CCN(Cc3cc(OC)ccc3O)CC2)C1=O | 0.56 µM | – |
| CCN1C(=O)N(CCC(C)C)C2(CCN(Cc3ccc(Cl)cc3O)CC2)C1=O | 2.1 µM | IC50 [2]: > 50 µM |
| CCN1C(=O)N(CCC(C)C)C2(CCN(C(=O)c3ccccn3)CC2)C1=O | > 10 µM | – |
| CCN1C(=O)N(CCC(C)C)C2(CCN(Cc3cc(C)ccc3O)CC2)C1=O | 0.88 µM | – |
| CCN1C(=O)N(CCC(C)C)C2(CCN(Cc3cccc(OC)c3)CC2)C1=O | 16 µM | – |
| CCN1C(=O)N(CCC(C)C)C2(CCN(Cc3ccc(O)c(Cl)c3)CC2)C1=O | 2.6 µM | – |
| CCN1C(=O)N(CCC(C)C)C2(CCN(Cc3cc(Cl)cnc3N)CC2)C1=O | > 10 µM | – |
| CCN1C(=O)N(CCC(C)C)C2(CCN(Cc3ccccc3O)CC2)C1=O | 1.1 µM | – |
| CCN1C(=O)N(CCC(C)C)C2(CCN(Cc3c(O)ccc(Cl)c3Cl)CC2)C1=O | 0.28 µM | – |
| CCN1C(=O)N(Cc2ccccc2)C2(CCN(Cc3cc(Cl)ccc3O)CC2)C1=O | 0.56 µM | – |
| CCN1C(=O)N(CCC(C)C)C2(CCN(Cc3cccc(OC)c3O)CC2)C1=O | 6 µM | – |
| CCN1C(=O)N(CCC(C)C)C2(CCN(C(=O)c3cc(Cl)ccc3O)CC2)C1=O | > 10 µM | – |
| CCN1C(=O)N(CCC(C)C)C2(CCN(Cc3cc(-c4ccccc4)ccc3O)CC2)C1=O | 0.29 µM | IC50 [2]: > 50 µM |
| CCN1C(=O)N(CCC(C)C)C2(CCN(Cc3cc(Cl)ccc3O)CC2)C1=O | 0.22 µM | IC50 [2]: 37 µM; selectivity ratio [3]: > 100; inhibition [4]: inactive; inhibition [5]: inactive; inhibition [6]: inactive; inhibition [7]: inactive; inhibition [8]: inactive; IC50 [9]: 0.22 µM; t1/2 [10]: 4 min; t1/2 [11]: 3 min; t1/2 [12]: 9 min; half-life [13]: 16.8 min; Vd [14]: 3.7 L/kg; F [15]: 10% |
| CCN1C(=O)N(CCC(C)C)C2(CCN(Cc3cc(Cl)c(Cl)cc3O)CC2)C1=O | 0.09 µM | IC50 [2]: > 50 µM; selectivity ratio [3]: > 500; inhibition [4]: inactive; inhibition [5]: inactive; inhibition [6]: inactive; inhibition [7]: inactive; inhibition [8]: inactive |
| CC(C)CCN1C(=O)NC(=O)C12CCN(Cc1cc(Cl)ccc1O)CC2 | > 10 µM | – |
| CCN1C(=O)N(CCc2ccccc2)C2(CCN(Cc3cc(Cl)ccc3O)CC2)C1=O | 0.29 µM | – |
| CCN1C(=O)N(CCC(C)C)C2(CCN(Cc3ccccn3)CC2)C1=O | > 10 µM | – |
| CCN1C(=O)N(c2ccccc2)C2(CCN(Cc3cc(Cl)ccc3O)CC2)C1=O | 3.6 µM | – |

| Compound | IC50 [1] | other results |
| --- | --- | --- |
| CCN1C(=O)N(CC)C2(CCN(Cc3cc(Cl)ccc3O)CC2)C1=O | 6.7 µM | – |
| CCN1C(=O)N(CCC(C)C)C2(CCN(Cc3cc(F)ccc3O)CC2)C1=O | 1.4 µM | – |
| CCN1C(=O)N(CCC(C)C)C2(CCN(Cc3ccc(OC)cc3OC)CC2)C1=O | 7.6 µM | – |
| CCN1C(=O)N(CCC(C)C)C2(CCN(CCCO)CC2)C1=O | > 10 µM | – |
| CCN1C(=O)N(CCC(C)C)C2(CCN(Cc3cccc4cccnc34)CC2)C1=O | > 10 µM | – |
| CCN1C(=O)N(CCC(C)C)C2(CCN(Cc3c(O)cccc3Cl)CC2)C1=O | 0.41 µM | – |
| CCN1C(=O)N(Cc2ccc(C(F)(F)F)cc2)C2(CCN(Cc3cc(Cl)ccc3O)CC2)C1=O | 0.23 µM | – |
| CCN1C(=O)N(Cc2ccc(OC)cc2)C2(CCN(Cc3cc(Cl)ccc3O)CC2)C1=O | 0.56 µM | – |
| CCN1C(=O)N(CCC(C)C)C2(CCN(Cc3cccnc3N)CC2)C1=O | > 10 µM | – |
| CCN1C(=O)N(CCC(C)C)C2(CCN(Cc3cc(O)cc(Cl)c3)CC2)C1=O | 0.76 µM | – |
| CCN1C(=O)NC2(CCN(Cc3cc(Cl)ccc3O)CC2)C1=O | > 10 µM | – |
| CCN1C(=O)N(CCC(C)C)C2(CCN(Cc3cccc(Cl)c3)CC2)C1=O | 14 µM | – |
| CC(C)CCN1C(=O)N(Cc2cccnc2)C(=O)C12CCN(Cc1cc(Cl)ccc1O)CC2 | 0.84 µM | – |
| CCN1C(=O)N(CCC(C)C)C2(CCN(Cc3cccc4cc[nH]c34)CC2)C1=O | 3.4 µM | – |
| CCN1C(=O)N(CCC(C)C)C2(CCNCC2)C1=O | > 10 µM | – |
| CC(C)CCN1C(=O)N(C(C)C)C(=O)C12CCN(Cc1cc(Cl)ccc1O)CC2 | 0.11 µM | – |
| CCN1C(=O)N(CCC(C)C)C2(CCN(Cc3cc(Br)ccc3O)CC2)C1=O | 0.21 µM | – |
| CCN1C(=O)N(Cc2ccc(C#N)cc2)C2(CCN(Cc3cc(Cl)ccc3O)CC2)C1=O | 1.5 µM | – |
| CCN1C(=O)N(CCC(C)C)C2(CCN(Cc3cccc(Cl)c3O)CC2)C1=O | 1.1 µM | – |
| CCN1C(=O)N(C2CCCC2)C2(CCN(Cc3cc(Cl)ccc3O)CC2)C1=O | 0.43 µM | – |
| CCN1C(=O)N(CCC(C)C)C2(CCN(Cc3ccc(OC)cc3O)CC2)C1=O | 0.94 µM | – |

Reference: ChEMBL document CHEMBL3603824, “Evaluation of spiropiperidine hydantoins as a novel class of antimalarial agents” (Bioorg Med Chem, 2015)
